Measured values: ChEMBL document CHEMBL3272094 (J Med Chem, 1978)
Values belong to the compound of their own block, whether it stands above or below them. Calls of active or inactive are those of the source. The calls are words filed in the database; no cut-off is given here.

Legend:
[1] = Competitive inhibition of tyrosine hydroxylase (unknown origin); parameters: species or system Homo sapiens
Felis catus = assay: Inhibition of isoproterenol-induced tachycardia in cat at 100 ug/kg; format: functional
Cavia porcellus [2] = organism: Cavia porcellus; assay: Agonist activity at alpha-adrenergic receptor in guinea pig aortic strip assessed as induction of contraction
How it was run: (§1)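 Spirally cut thoracic aortic strip (3 cm × 2 mm) from male guinea pig (400–900 g), in modified Krebs at 37.0 °C, gassed 95% O2/5% CO2. Initial tension 0.5 g, equilibrated ≥2 h. Isometric contraction recorded over cumulative dose-response curves, with each dose held until the response levelled (10 min). Responses expressed as % of maximum contraction to 10⁻⁴ M norepinephrine added after the last dose.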

Rattus norvegicus [3] = assay: Hypertensive effect in Wistar rat assessed as mean arterial pressure at 10 umol/kg; format: functional, Artery
How it was run: (§2)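 Rats given 1 or 10 μmol/kg iv as a 0.5 mL/kg saline bolus. Mean arterial pressure recorded and the pressor response corrected for the saline injection artifact. Reserpine groups received 2.5 mg/kg ip at 48 and 24 h before. Phentolamine 10 mg/kg iv was given 1 min before dosing. Means ± SEM, n=3–6.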

Rattus norvegicus [4] = assay: Hypertensive effect in Wistar rat assessed as mean arterial pressure at 1 umol/kg; format: functional, Artery; how it was run: as §2
Rattus norvegicus [5] = assay: Hypertensive effect in Wistar rat assessed as mean arterial pressure at 10 umol/kg in presence of phentolamine; format: functional, Artery; how it was run: as §2
Rattus norvegicus [6] = assay: Hypertensive effect in Wistar rat assessed as mean arterial pressure at 10 umol/kg in presence of phentolamine and reserpine; format: functional, Artery; how it was run: as §2
Rattus norvegicus [7] = assay: Hypertensive effect in Wistar rat assessed as mean pressor response at 1 umol/kg; format: functional; how it was run: as §2
Rattus norvegicus [8] = assay: Hypertensive effect in Wistar rat assessed as mean pressor response at 1 umol/kg in presence of reserpine; format: functional; how it was run: as §2
Rattus norvegicus [9] = assay: Hypertensive effect in Wistar rat assessed as mean pressor response at 10 umol/kg; format: functional; how it was run: as §2
Rattus norvegicus [10] = assay: Hypertensive effect in Wistar rat assessed as mean pressor response at 10 umol/kg in presence of reserpine; format: functional; how it was run: as §2
Rattus norvegicus [11] = assay: Hypertensive effect in Wistar rat assessed as mean pressor response at 10 umol/kg in presence of phentolamine; format: functional; how it was run: as §2
Rattus norvegicus [12] = assay: Hypertensive effect in Wistar rat assessed as mean pressor response at 10 umol/kg in presence of phentolamine and reserpine; format: functional; how it was run: as §2
Rattus norvegicus [13] = assay: Hypertensive effect in Wistar rat assessed as increase in mean arterial pressure at 10 umol/kg relative to control; format: functional, Artery; how it was run: as §2
Rattus norvegicus [14] = assay: Hypertensive effect in Wistar rat assessed as increase in blood pressure at 20 umol/kg administered repeatedly in presence of reserpine; format: functional
How it was run: (§3)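 Reserpine-pretreated rat given repeated iv injections of 20 μmol/kg, then 128 μmol/kg infused over 90 s. Arterial blood pressure recorded continuously, including time to return to preinjection level.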

Rattus norvegicus [15] = assay: Hypertensive effect in Wistar rat assessed as increase in blood pressure at 20 umol/kg administered repeatedly followed by infusion of 128 umol/kg for 90 secs in presence of reserpine; format: functional; how it was run: as §3
Rattus norvegicus [16] = assay: Hypertensive effect in Wistar rat assessed as increase in blood pressure at 20 umol/kg administered repeatedly after 15 mins in presence of reserpine; format: functional, organism-based; how it was run: as §3
Rattus norvegicus [17] = assay: Hypertensive effect in Wistar rat assessed as tachyphylaxis at 20 umol/kg administered repeatedly followed by infusion of 128 umol/kg for 90 secs in presence of reserpine; format: functional, organism-based; how it was run: as §3
Cavia porcellus [18] = organism: Cavia porcellus; assay: Agonist activity at alpha-adrenergic receptor in guinea pig aortic strip assessed as induction of contraction relative to norepinephrine; how it was run: as §1
Cavia porcellus [19] = organism: Cavia porcellus; assay: Agonist activity at alpha-adrenergic receptor in guinea pig aortic strip assessed as induction of contraction up to 3 x 10^-3 M in presence of phentolamine
Rattus norvegicus [20] = assay: Hypertensive effect in Wistar rat assessed as mean arterial pressure at 10 umol/kg in presence of reserpine; format: functional, Artery; how it was run: as §2
Rattus norvegicus [21] = assay: Hypertensive effect in Wistar rat assessed as mean arterial pressure at 1 umol/kg in presence of reserpine; format: functional, Artery; how it was run: as §2
Rattus norvegicus [22] = assay: Hypertensive effect in Wistar rat assessed as increase in heart rate at 1 nmol/kg (reference value: 1 +/- 0.1 beats/min); format: functional
How it was run: (§4)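 Intact rats; femoral or jugular vein cannulated. Doses of 1–1000 nmol/kg given as a 0.5 mL/kg iv saline bolus, each followed by a heparinized saline flush. Arterial pressure and heart rate taken from the oxygraph recording. A saline control was injected first. For the propranolol group, 1.0 mg/kg propranolol was given 5 min before 1.0 μmol/kg. Means ± SEM, n=3–4.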

Rattus norvegicus [23] = assay: Hypertensive effect in Wistar rat assessed as increase in heart rate at 10 nmol/kg (reference value: 1 +/- 0.1 beats/min); format: functional; how it was run: as §4
Rattus norvegicus [24] = assay: Hypertensive effect in Wistar rat assessed as increase in heart rate at 100 nmol/kg up to 1 min (reference value: 1 +/- 0.1 beats/min); format: functional; conditions: in the assay text read “up to 15 mins” for “up to 1 min”; how it was run: as §4
Rattus norvegicus [25] = assay: Hypertensive effect in Wistar rat assessed as increase in heart rate at 1000 nmol/kg (reference value: 1 +/- 0.1 beats/min); format: functional; how it was run: as §4
Rattus norvegicus [26] = assay: Hypertensive effect in Wistar rat assessed as increase in heart rate at 1000 nmol/kg in presence of propranolol (reference value: 1 +/- 0.1 beats/min); format: functional; how it was run: as §4
Rattus norvegicus [27] = assay: Hypertensive effect in Wistar rat assessed as change in mean arterial pressure at 1 nmol/kg (reference value: 7 +/- 2 mmHg); format: functional, Artery; how it was run: as §4
Rattus norvegicus [28] = assay: Hypertensive effect in Wistar rat assessed as change in mean arterial pressure at 10 nmol/kg (reference value: 7 +/- 2 mmHg); format: functional, Artery; how it was run: as §4
Rattus norvegicus [29] = assay: Hypertensive effect in Wistar rat assessed as change in mean arterial pressure at 100 nmol/kg up to 15 mins (reference value: 7 +/- 2 mmHg); format: functional, Artery; conditions: in the assay text read “up to 1 min” for “up to 15 mins”; how it was run: as §4
Rattus norvegicus [30] = assay: Hypertensive effect in Wistar rat assessed as change in mean arterial pressure at 1000 nmol/kg (reference value: 7 +/- 2 mmHg); format: functional, Artery; how it was run: as §4
Rattus norvegicus [31] = assay: Hypertensive effect in Wistar rat assessed as change in mean arterial pressure at 1000 nmol/kg in presence of propranolol (reference value: 7 +/- 2 mmHg); format: functional, Artery; how it was run: as §4
[32] = target: Beta-1 adrenergic receptor (Cavia porcellus) (UniProt B0FL73); assay: Agonist activity at beta-1 adrenergic receptor in guinea pig atria assessed as effect on atrial rate relative to (R,S)-isoproterenol; conditions: Cardiac atrium
How it was run: (§5)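 Guinea pig atria (male, 400–900 g; some given reserpine 5.0 mg/kg ip 24 h before) in oxygenated bath at 37.0 °C, diastolic tension 1 g, steady beating reached first. Cumulative doses given 1 min apart. […] Points are means of ≥4 atria.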

[33] = target: Beta-1 adrenergic receptor (Cavia porcellus) (UniProt B0FL73); assay: Agonist activity at beta-1 adrenergic receptor in guinea pig atria assessed as effect on force of atrial contraction relative to (R,S)-isoproterenol; conditions: Cardiac atrium; how it was run: as §5
[34] = target: Beta-1 adrenergic receptor (Cavia porcellus) (UniProt B0FL73); assay: Ionotropic activity at beta-1 adrenergic receptor in guinea pig atria assessed as effect on atrial rate up to 3 x 10^-4 M in presence of propranolol; conditions: Cardiac atrium, in the assay text read “force of atrial contraction” for “atrial rate”
How it was run: (§6)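 Cumulative dosing of guinea pig atria up to 3×10⁻⁴ M with 10⁻⁶ M propranolol in the bath, at 37.0 °C with 1 g diastolic tension.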

[35] = target: Beta-1 adrenergic receptor (Cavia porcellus) (UniProt B0FL73); assay: Positive chronotropic activity at beta-1 adrenergic receptor in guinea pig atria assessed as effect on force of atrial contraction up to 3 x 10^-4 M in presence of propranolol; conditions: Cardiac atrium, in the assay text read “atrial rate” for “force of atrial contraction”; how it was run: as §6
[36] = target: Beta-2 adrenergic receptor (Cavia porcellus) (UniProt Q8K4Z4); assay: Agonist activity at beta-2 adrenergic receptor in guinea pig trachea assessed as tracheal relaxation relative to (R,S)-isoproterenol; parameters: Activity: scale not given: the % may be the effect or the level left
How it was run: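 Tracheal chain from male guinea pig (some reserpine-pretreated, 5.0 mg/kg ip 24 h before), equilibrated 30 min at 1 g tension and contracted with 3.0×10⁻⁶ M methacholine for 10 min.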

Cavia porcellus [37] = organism: Cavia porcellus; assay: Ratio of relative activity for guinea pig beta-2 adrenergic receptor to relative activity for guinea pig beta-1 adrenergic receptor
[38] = target: Beta-2 adrenergic receptor (Cavia porcellus) (UniProt Q8K4Z4); assay: Agonist activity at beta-2 adrenergic receptor in guinea pig trachea assessed as tracheal relaxation in presence of propranolol
[39] = target: Beta-1 adrenergic receptor (Cavia porcellus) (UniProt B0FL73); conditions: Cardiac atrium
[40] = target: Beta-1 adrenergic receptor (Cavia porcellus) (UniProt B0FL73); conditions: Cardiac atrium; remark: listed apart in the source
[41] = target: Beta-2 adrenergic receptor (Cavia porcellus) (UniProt Q8K4Z4); conditions: Trachea
[42] = target: Beta-2 adrenergic receptor (Cavia porcellus) (UniProt Q8K4Z4); conditions: Trachea; remark: listed apart in the source
[43] = Octanol-water partition coefficient, log P of the compound; format: physicochemical

Chain of Beta-2 adrenergic receptor (Cavia porcellus) (Q8K4Z4 whole entry, looked up): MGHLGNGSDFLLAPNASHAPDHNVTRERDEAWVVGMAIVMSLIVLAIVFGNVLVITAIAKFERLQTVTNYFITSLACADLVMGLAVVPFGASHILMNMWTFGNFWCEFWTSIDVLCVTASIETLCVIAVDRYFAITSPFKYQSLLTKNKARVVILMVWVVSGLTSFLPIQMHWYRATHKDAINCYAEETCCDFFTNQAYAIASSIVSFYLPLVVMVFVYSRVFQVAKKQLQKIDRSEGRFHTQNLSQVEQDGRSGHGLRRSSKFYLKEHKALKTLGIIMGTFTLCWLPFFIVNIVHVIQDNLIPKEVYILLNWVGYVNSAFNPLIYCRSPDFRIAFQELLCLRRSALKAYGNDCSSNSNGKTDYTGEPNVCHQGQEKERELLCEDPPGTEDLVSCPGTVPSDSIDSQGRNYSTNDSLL
Chain of Beta-1 adrenergic receptor (Cavia porcellus) (B0FL73 1-467): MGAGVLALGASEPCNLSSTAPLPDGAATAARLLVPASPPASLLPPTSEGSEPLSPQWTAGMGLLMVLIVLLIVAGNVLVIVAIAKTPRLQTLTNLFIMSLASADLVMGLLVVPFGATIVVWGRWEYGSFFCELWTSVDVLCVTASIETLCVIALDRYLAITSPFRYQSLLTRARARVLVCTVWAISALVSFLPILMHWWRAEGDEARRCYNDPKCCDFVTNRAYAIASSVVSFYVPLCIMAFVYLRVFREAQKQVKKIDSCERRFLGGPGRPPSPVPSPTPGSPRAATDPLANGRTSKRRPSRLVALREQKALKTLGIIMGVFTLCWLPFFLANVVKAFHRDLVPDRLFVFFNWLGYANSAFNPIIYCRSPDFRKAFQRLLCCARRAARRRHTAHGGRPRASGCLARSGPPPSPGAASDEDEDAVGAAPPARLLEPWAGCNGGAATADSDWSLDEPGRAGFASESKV

SMILES: N[C@@H](Cc1ccc2[nH]cnc2c1)C(=O)O
Ki [1]: 20 µM

SMILES: CC(C)NCC(O)c1ccc2[nH]c(=O)[nH]c2c1 (configuration not stated)
inhibition in vivo at 0.1 mg/kg (Felis catus): 35%

SMILES: NCC(O)c1ccc2[nH]cnc2c1 (racemic)
Activity (Rattus norvegicus [3]): 98 mmHg | Activity (Rattus norvegicus [4]): 82 mmHg | Activity (Rattus norvegicus [5]): 46 mmHg | Activity (Rattus norvegicus [6]): 48 mmHg | Activity (Rattus norvegicus [7]): 8 mmHg | Activity (Rattus norvegicus [8]): 9 mmHg | Activity (Rattus norvegicus [9]): 39 mmHg | Activity (Rattus norvegicus [10]): 40 mmHg | Activity (Rattus norvegicus [11]): -4 mmHg | Activity (Rattus norvegicus [12]): -5 mmHg | Activity (Rattus norvegicus [13]): 40% | ED50 (Cavia porcellus [2]): 8 µM | Activity (Rattus norvegicus [14]): 150 mmHg | Activity (Rattus norvegicus [15]): 150 mmHg | Activity (Rattus norvegicus [16]): inactive | Activity (Rattus norvegicus [17]): inactive | Activity (Cavia porcellus [18]): 41% | Activity (Cavia porcellus [19]): inactive | Activity (Rattus norvegicus [20]): 70 mmHg | Activity (Rattus norvegicus [21]): 73 mmHg

SMILES: Oc1ccccc1O [CATECHOL]
logP [43]: 0.88

The next lines start with results.

ED50 (Cavia porcellus [2]): 1.1 µM
SMILES: NC[C@H](O)c1ccc(O)c(O)c1

%max [32]: 50% | Activity [32]: 0.355% | %max [33]: 33% | Activity [34]: inactive | Activity [35]: inactive | %max [36]: 58% | Activity [36]: 4.79% | Ratio (Cavia porcellus [37]): 13.5 | fold change (FC) [38]: 2 | ED50 [39]: 6.2 µM | pD2 [39]: 5.21 | ED50 [40]: 3.8 µM | pD2 [40]: 5.42 | ED50 [41]: 1.6 µM | pD2 [41]: 5.78
SMILES: CC(C)NCC(O)c1ccc2[nH]cnc2c1 (racemic)
Activity (Rattus norvegicus [22]): 1 bpm | Activity (Rattus norvegicus [23]): 12 bpm | Activity (Rattus norvegicus [24]): 65 bpm | Activity (Rattus norvegicus [25]): 59 bpm | Activity (Rattus norvegicus [26]): 13 bpm | Activity (Rattus norvegicus [27]): 4 mmHg | Activity (Rattus norvegicus [28]): -6 mmHg | Activity (Rattus norvegicus [29]): -12 mmHg | Activity (Rattus norvegicus [30]): -30 mmHg | Activity (Rattus norvegicus [31]): 3 mmHg

ED50 [41]: 7.8 ×10⁻⁸ M | pD2 [41]: 7.1 | ED50 [42]: 2.1 ×10⁻⁸ M
SMILES: CC(C)NCC(O)c1ccc(O)c(O)c1 (racemic)
